From PubChem BioAssay
Activity calls are given as the source filed them.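 The calls were made as follows, unless noted: active = NADPH fluorescence slope more negative than the mean of all samples by about 3 SD, 99.7% confidence; inactive = the rest.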

Tests used:
[1] = inhibitors of TNFa-induced NFkB p65 translocation, primary screen, imaging, HUVEC, MLSMR starter and 10KST1 sets (AID 438;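 active = inhibition above 20% together with a positive visual image hit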;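 also: compound added about 3h40 before a 20 min TNFalpha stimulation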;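 as to inhibition: signal is the nuclear over cytoplasmic p65 intensity ratio per well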); settings: HUVEC TNFa-induced p65 nuclear translocation; cell count: measured here: nuclei count (cytotoxicity indicator), at 2.08 µM; inhibition: at 2 µM, stronger effect = higher value, 0% TNFa-plus-vehicle, 100% no-TNFa wells
[2] = inhibitors of mutant huntingtin aggregation, primary screen, imaging, exon1htt(103Q)mCFP cells, high-content imaging (AID 483;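 active = visual image review flags a hit and inhibition of aggregation exceeds 20%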;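 also: compound exposure lasted 3 days before fixation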;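 as to nuclei count: percent of the per-plate median nuclei count of sample wells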); settings: exon1htt(103Q)mCFP cell line, aggregate imaging, at 2 µM; inhibition of aggregation: stronger effect = higher value; nuclei count: measured here: cell count, toxicity
[3] = inhibitors of E-selectin induction by TNFa, primary screen, imaging, HUVEC, immunofluorescence, MLSMR starter and 10KST1 sets (AID 487;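 active = visually confirmed hit in the image check and inhibition above 20%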;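 as to inhibition: signal is fraction of cell area covered by stained E-selectin grains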;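 as to nuclei count: 100% = median nuclei count of all wells on the same plate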); settings: HUVEC TNFalpha-induced E-selectin immunofluorescence imaging, at 2 µM; inhibition: stronger effect = higher value; nuclei count: measured here: cell number, toxicity
[4] = biological target: Voltage-gated potassium channel subunit beta-2 (Rattus norvegicus) (UniProt P62483); assay: KvBeta enzyme negative modulators, primary screen, biochemical, NADPH fluorescence (AID 622;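 active = fluorescence slope higher than the sample average by over 3 SD, cut at about -0.22 in these data, passing the limit was not always enough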;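 also: slope of raw intensity against log time taken from 70 to 1610 s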); settings: recombinant KvBeta, 4-cyanobenzaldehyde reduction, at 10 µM, stronger effect = higher value
[5] = biological target: Voltage-gated potassium channel subunit beta-2 (Rattus norvegicus) (UniProt P62483); assay: KvBeta positive modulators, primary screen, biochemical, NADPH fluorescence (AID 623); settings: Recombinant KvBeta, NADPH fluorescence decrease slope, 10 min; at 10 µM; stronger effect = lower value;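 also: fluorescence intensity change per second fitted from 20 to 320 s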
[6] = biological target: Muscarinic acetylcholine receptor M4 (Homo sapiens) (UniProt P08173); assay: compounds altering M4/GIRK thallium flux, either direction, primary screen, M4 allosteric agonist project, cell-based, HEK293 M4/GIRK, BTC-AM (AID 625;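 active = fluorescence slope after compound addition differing from the mean of all tested samples at 99.7% confidence, mostly higher but some lower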;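 also: thallium influx through GIRK channels coupled to M4 in HEK293 cells with BTC-AM dye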); settings: at 10 µM, actives lie on both sides
Procedure, shortened: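 System: HEK293 cells with M4 receptor and GIRK channels | Incubation: Cells overnight at 37 °C, BTC-AM loading 1 h, reads 2 min total | Technique: Kinetic BTC-AM fluorescence sampled at 1 Hz, 10 s pre-addition baseline | Measure: Post-addition slope, 15–24 s, of baseline-normalized fluorescence | Control set: Carbachol positive, DMSO negative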

[7] = inhibitors of Sendai virus-induced IRF3 signaling, primary screen, TLR/RLR signaling modifier project, cell-based, Sendai virus stimulus, luciferase, 10K MLSCN set (AID 602276;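 active = inhibition at or above 50% at 10 µM; inactive = inhibition below 50%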;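 also: firefly luciferase from ISG56 promoter only with Renilla not read in this screen; 0% = Sendai virus plus DMSO and 100% = medium plus DMSO without virus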); settings: HEK293 RL24 IRF3 luciferase reporter, at 10 µM, stronger effect = higher value
[8] = inhibitors of poly I:C-induced TLR3 signaling, primary screen, cell-based, poly I:C stimulus, luciferase, 10K MLSCN set (AID 602277;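 active = inhibition of the reporter signal at or above 50%; inactive = inhibition below 50%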); settings: HEK293-TLR3 RL24 IRF3 luciferase reporter, at 10 µM, stronger effect = higher value

Chain of Voltage-gated potassium channel subunit beta-2 (Rattus norvegicus) (P62483 whole entry, looked up): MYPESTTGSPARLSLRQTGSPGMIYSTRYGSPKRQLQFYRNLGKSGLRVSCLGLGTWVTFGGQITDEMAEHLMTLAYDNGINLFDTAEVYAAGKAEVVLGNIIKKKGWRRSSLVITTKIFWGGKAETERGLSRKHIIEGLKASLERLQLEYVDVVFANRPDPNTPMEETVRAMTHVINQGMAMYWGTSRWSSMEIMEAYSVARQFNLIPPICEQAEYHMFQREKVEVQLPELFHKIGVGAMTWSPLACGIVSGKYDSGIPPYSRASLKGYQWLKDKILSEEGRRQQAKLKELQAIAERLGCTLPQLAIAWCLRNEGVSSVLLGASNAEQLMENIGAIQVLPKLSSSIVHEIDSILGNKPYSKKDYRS
Chain of Muscarinic acetylcholine receptor M4 (Homo sapiens) (P08173 whole entry, looked up): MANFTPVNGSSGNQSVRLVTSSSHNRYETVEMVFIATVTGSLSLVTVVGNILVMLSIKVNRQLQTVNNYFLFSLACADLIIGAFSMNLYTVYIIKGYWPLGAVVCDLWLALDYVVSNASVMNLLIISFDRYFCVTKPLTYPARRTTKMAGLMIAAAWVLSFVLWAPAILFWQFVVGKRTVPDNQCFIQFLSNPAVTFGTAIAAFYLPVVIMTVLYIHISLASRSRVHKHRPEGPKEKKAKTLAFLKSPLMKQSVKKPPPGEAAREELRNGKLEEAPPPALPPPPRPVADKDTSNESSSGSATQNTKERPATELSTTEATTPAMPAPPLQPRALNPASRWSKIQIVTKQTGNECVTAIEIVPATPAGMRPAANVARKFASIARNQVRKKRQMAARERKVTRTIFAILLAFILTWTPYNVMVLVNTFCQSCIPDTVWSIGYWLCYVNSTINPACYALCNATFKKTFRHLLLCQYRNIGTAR

O=C1CC(c2ccc(Cl)cc2)n2nc(N3C(=O)c4ccccc4C3=O)nc2N1 (stereo not drawn)
cell count [1]: 346
inhibition [1]: 11.4% (inactive)
inhibition of aggregation [2]: -2.1% (inactive)
nuclei count [2]: 104%
inhibition [3]: 30.5% (inactive)
nuclei count [3]: 98.9%
fluorescence slope [4]: -0.587 (inactive)
NADPH fluorescence slope [5]: -3.9e-05 (inactive)
fluorescence slope [6]: 0.00353 (inactive)
inhibition [7]: 16.6% (inactive)
inhibition [8]: 24.4% (inactive)

Cc1ccc(SCCNS(=O)(=O)c2ccc(F)cc2)cc1
cell count [1]: 348
inhibition [1]: 4% (inactive)
inhibition of aggregation [2]: -4.1% (inactive)
nuclei count [2]: 106%
inhibition [3]: -53.9% (inactive)
nuclei count [3]: 122%
fluorescence slope [4]: -0.55 (inactive)
NADPH fluorescence slope [5]: -3.1e-05 (inactive)
fluorescence slope [6]: 0.0043 (inactive)
inhibition [7]: 8.34% (inactive)
inhibition [8]: 12.7% (inactive)

Brc1ccc(-c2nnc3sc(CN4CCC5(CC4)OCCO5)cn23)cc1
cell count [1]: 414
inhibition [1]: 3.2% (inactive)
inhibition of aggregation [2]: -6.9% (inactive)
nuclei count [2]: 112%
inhibition [3]: -185% (inactive)
nuclei count [3]: 130%
fluorescence slope [4]: -0.57 (inactive)
NADPH fluorescence slope [5]: -1.2e-05 (inactive)
fluorescence slope [6]: 0.00615 (inactive)
inhibition [7]: 11.1% (inactive)
inhibition [8]: 14% (inactive)

COc1cc(-c2noc(-c3cccc(Cl)c3)n2)cc(OC)c1OC
cell count [1]: 778
inhibition [1]: -0.6% (inactive)
inhibition of aggregation [2]: -21% (inactive)
nuclei count [2]: 103%
inhibition [3]: -33.7% (inactive)
nuclei count [3]: 113%
fluorescence slope [4]: -0.568 (inactive)
NADPH fluorescence slope [5]: 2.5e-05 (inactive)
fluorescence slope [6]: 0.00623 (inactive)
inhibition [7]: 6.15% (inactive)
inhibition [8]: -21.6% (inactive)

COc1ccc(C2CC(=O)c3cnc(NC(=O)c4ccccc4OC)nc3C2)c(OC)c1 (stereo not drawn)
cell count [1]: 434
inhibition [1]: -6.7% (inactive)
inhibition of aggregation [2]: 15% (inactive)
nuclei count [2]: 94.2%
inhibition [3]: -80.1% (inactive)
nuclei count [3]: 107%
fluorescence slope [4]: -0.459 (inactive)
NADPH fluorescence slope [5]: 0.000189 (inactive)
fluorescence slope [6]: 0.00664 (inactive)
inhibition [7]: 14.1% (inactive)
inhibition [8]: 6.68% (inactive)

CCN(C(=O)CN1CCN(c2ccccc2OC)CC1)c1c(N)n(Cc2ccccc2)c(=O)[nH]c1=O
cell count [1]: 471
inhibition [1]: 1.1% (inactive)
inhibition of aggregation [2]: -18.1% (inactive)
nuclei count [2]: 63.9%
inhibition [3]: -52.2% (inactive)
nuclei count [3]: 102%
fluorescence slope [4]: -0.424 (inactive)
NADPH fluorescence slope [5]: -0.000102 (inactive)
fluorescence slope [6]: 0.00639 (inactive)
inhibition [7]: 9.1% (inactive)
inhibition [8]: 25.4% (inactive)

O=C(COc1ccc2c(c1)OCO2)NC12CC3CC(CC(C3)C1)C2
cell count [1]: 337
inhibition [1]: -3.7% (inactive)
inhibition of aggregation [2]: 1.3% (inactive)
nuclei count [2]: 91.5%
inhibition [3]: -142% (inactive)
nuclei count [3]: 99.1%
fluorescence slope [4]: -0.411 (inactive)
NADPH fluorescence slope [5]: -4.1e-05 (inactive)
fluorescence slope [6]: 0.00898 (inactive)
inhibition [7]: -38.5% (inactive)
inhibition [8]: -35.6% (inactive)

CCCCc1ccc(NC(=O)COCC)cc1
cell count [1]: 366
inhibition [1]: -2.7% (inactive)
inhibition of aggregation [2]: -8.1% (inactive)
nuclei count [2]: 110%
inhibition [3]: -34.5% (inactive)
nuclei count [3]: 98.4%
fluorescence slope [4]: -0.585 (inactive)
NADPH fluorescence slope [5]: 1.7e-05 (inactive)
fluorescence slope [6]: 0.00366 (inactive)
inhibition [7]: -24.8% (inactive)
inhibition [8]: -77.1% (inactive)
